Laboratory results published in ChEMBL document CHEMBL1132144, “Synthesis of 9-O-substituted derivatives of 9-hydroxy-5, 6-dimethyl-6H-pyrido[4,3-b]carbazole-1-carboxylic acid (2-(dimethylamino)ethyl)amide and their 10- and 11-methyl analogues with improved antitumor activity” (J Med Chem, 1999).

Columns and labels:
[1] = system: Mus musculus; assay: Long-term survivors among 7 mice infected with B16 melanoma, scored on day 90 at 320 mg/kg dose on day 1; assay type: functional
[2] = system: Mus musculus; assay: Percent median survival time of mice injected with P388 leukemia, at a intravenous compound dose of 80 mg/kg
[3] = system: Mus musculus; assay: Long-term survivors among 7 mice infected with P388 leukemia, scored on day 60 at 320 mg/kg dose on day 1; assay type: functional
In short: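 B6D2F1 mice in groups of 6–7 received 10^6 P388 cells ip on day 0. Dihydrochloride salts dissolved in water were injected iv on day 1 or on days 1, 5 and 9, at three doses and then five. Read-outs were % T/C (median survival treated/control × 100) and long-term survivors on day 60, both at the optimal dose (no toxic death, weight loss <20%).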

[4] = system: L1210; assay: Inhibition of murine L1210 leukemia cell proliferation measured by the MTT assay; assay type: functional, cell-based; details: Mus musculus
In short: (§1)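 Murine L1210 leukemia and B16 melanoma cells were grown in RPMI 1640 with 10% fetal calf serum, 2 mM L-glutamine, penicillin/streptomycin and 10 mM HEPES (pH 7.4). Cells were exposed to nine serial drug dilutions in triplicate for about four doubling times (L1210 48 h, B16 96 h), then read by microculture tetrazolium (MTT) assay. IC50 is the concentration halving optical density versus untreated controls, averaged over ≥2 independent experiments.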

[5] = system: B16; assay: Inhibition of murine B16 melanoma cell proliferation measured by the MTT assay; assay type: functional, cell-based; details: Mus musculus; in short: as §1
[6] = system: Mus musculus; assay: Percent median survival time of mice injected with P388 leukemia, at a intravenous compound dose of 320 mg/kg
[7] = system: Mus musculus; assay: Percent median survival time of mice intraperitoneally injected with P388 leukemia was determined from tested at 80 mg/kg at day1 dose to that of control; assay type: functional; details: route intraperitoneal
In short: (§2)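 P388 leukemia in B6D2F1 mice (groups of 6–7), 10^6 cells inoculated ip on day 0. Dihydrochloride salts were dissolved in water and given iv on day 1 or on days 1, 5, 9. Three doses were tested, then five if active. %T/C = median survival treated/control × 100, reported at the optimal dose (no toxic death, weight loss <20%), from one or two representative experiments.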

[8] = system: Mus musculus; assay: Long-term survivors among 6 mice infected with P388 leukemia, scored on day 60 at 80 mg/kg dose; assay type: functional
In short: (§3)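 B6D2F1 mice in groups of 6–7 were inoculated ip on day 0 with 10^6 P388 cells. Dihydrochloride salts were dissolved in water and given iv on day 1 or on days 1, 5 and 9. Doses ranged from a low nontoxic dose to a toxic one. Long-term survivors were counted at day 60.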

[9] = system: Mus musculus; assay: Percent median survival time of mice intraperitoneally injected with P388 leukemia was determined from tested at 40 mg/kg at day1,5,9 dose to that of control; assay type: functional; details: route intraperitoneal; in short: as §2
[10] = system: Mus musculus; assay: Long-term survivors among 6 mice infected with P388 leukemia, scored on day 60 at 40 mg/kg dose; assay type: functional; in short: as §3
[11] = system: Mus musculus; assay: Percent median survival time of mice injected with B16 melanoma, at a intraperitoneal compound dose of 20 mg/kg
[12] = system: Mus musculus; assay: Percent median survival time of mice injected with B16 melanoma, at a intraperitoneal compound dose of 10 mg/kg
[13] = system: Mus musculus; assay: Long-term survivors among 6 mice infected with B16 melanoma, scored on day 90 at 10 mg/kg dose on day 1; assay type: functional
[14] = system: Mus musculus; assay: Percent median survival time of mice injected with P388 leukemia, at a intravenous compound dose of 5 mg/kg
[15] = system: Mus musculus; assay: Percent median survival time of mice injected with P388 leukemia, at a subcutaneous compound dose of 10 mg/kg; assay type: functional
[16] = system: Mus musculus; assay: Long-term survivors among 6 mice infected with P388 leukemia, scored on day 60 at 10 mg/kg dose on day 1; assay type: functional; in short: as §3
[17] = system: Mus musculus; assay: Percent median survival time of mice injected with P388 leukemia, at a subcutaneous compound dose of 20 mg/kg on day 1, 5, 9; assay type: functional
[18] = system: Mus musculus; assay: Long-term survivors among 7 mice infected with B16 melanoma, scored on day 90 at 20 mg/kg dose on day 1; assay type: functional
[19] = system: Mus musculus; assay: Long-term survivors among 7 mice infected with P388 leukemia, scored on day 90 at 20 mg/kg dose on day 1; assay type: functional
[20] = system: Mus musculus; assay: Percent median survival time of mice intraperitoneally injected with P388 leukemia was determined from tested at 10 mg/kg at day1,5,9 dose to that of control; assay type: functional; in short: as §2
[21] = system: Mus musculus; assay: Long-term survivors among 12 mice infected with P388 leukemia, scored on day 60 at 10 mg/kg dose; assay type: functional; in short: as §3
[22] = system: Mus musculus; assay: Percent median survival time of mice injected with B16 melanoma, at a intraperitoneal compound dose of 0.3-0.6 mg/kg
[23] = system: Mus musculus; assay: Long-term survivors among 12 mice infected with P388 leukemia, scored on day 60 at 20 mg/kg dose; assay type: functional; in short: as §3
[24] = system: Mus musculus; assay: Long-term survivors among 13 mice infected with B16 melanoma, scored on day 90 at 0.3-0.6 mg/kg dose
[25] = system: Mus musculus; assay: Percent median survival time of mice intraperitoneally injected with P388 leukemia was determined from tested at 20 mg/kg at day1 dose to that of control; assay type: functional; details: route intraperitoneal; in short: as §2
[26] = system: Mus musculus; assay: Long-term survivors among 12 mice infected with P388 leukemia, scored on day 60 at 80 mg/kg dose; assay type: functional; in short: as §3
[27] = system: Mus musculus; assay: Long-term survivors among 12 mice infected with P388 leukemia, scored on day 60 at 320 mg/kg dose; assay type: functional; in short: as §3
[28] = system: Mus musculus; assay: Percent median survival time of mice intraperitoneally injected with P388 leukemia was determined from tested at 80 mg/kg at day1,5,9 dose to that of control; assay type: functional; details: route intraperitoneal; in short: as §2

Cc1c2ccnc(C(=O)NCCN(C)C)c2cc2c3cc(OC(=O)CCC(NC(=O)OC(C)(C)C)C(=O)O)ccc3n(C)c12 (stereo not given)
LTS [1]: 0 | T/C [2]: >614% | LTS [3]: 0 | IC50 [4]: 89.3 nM | IC50 [5]: 4 nM | T/C [6]: >614%

Cc1c2ccnc(C(=O)NCCN(C)C)c2cc2c3cc(OC(=O)N(C)C)ccc3n(C)c12
T/C [7]: 124% | IC50 [4]: 1850 nM | LTS [8]: 0 | T/C [9]: 119% | LTS [10]: 0 | T/C [11]: 161% | IC50 [5]: 2670 nM

Cc1c2ccnc(C(=O)NCCN(C)C)c2cc2c3cc(OC(=O)CCC(=O)OCc4ccccc4)ccc3n(C)c12
T/C [12]: 169% | LTS [13]: 1 | T/C [14]: 96% | IC50 [4]: 47.4 nM | IC50 [5]: 9.9 nM | T/C [15]: 111% | LTS [16]: 0

CCOCCC(=O)Oc1ccc2c(c1)c1cc3c(C(=O)NCCN(C)C)nccc3c(C)c1n2C
T/C [12]: 157% | T/C [17]: 222% | IC50 [4]: 5.7 nM | LTS [18]: 0 | IC50 [5]: 3 nM | LTS [19]: 0

Cc1c(O)ccc2c1c1cc3c(C(=O)NCCN(C)C)nccc3c(C)c1n2C
T/C [20]: 223% | IC50 [4]: 3.5 nM | LTS [21]: 0 | T/C [22]: 144% | LTS [23]: 0 | IC50 [5]: 0.2 nM | LTS [24]: 0 | T/C [25]: 211%

Cc1c2ccnc(C(=O)NCCN(C)C)c2cc2c3cc(OC(=O)OCCCC(=O)O)ccc3n(C)c12
LTS [26]: 7 | LTS [27]: 8 | IC50 [4]: 64 nM | T/C [28]: >600% | T/C [11]: 167% | IC50 [5]: 4.8 nM
